From article PMC6761749 (ACS Omega, 2019)

Key:
human PBMCs = test: TNFα induction from human PBMCs; assay type: cell-based; conditions: hPBMCs, in the dose range evaluated
Summary of the method: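 Donor PBMCs from healthy human whole blood were isolated on a Ficoll-Hypaque 1.077 gradient and plated at 0.5 × 10^6 cells/well in RPMI-1640 with pen/strep/glutamine and 10% heat-inactivated FBS. Test compounds (stocks 3–5 mg/mL in 2% glycerol–10% DMSO/water) were added at increasing concentrations for 24 h. Supernatant TNFα and IFNα were measured by ELISA. MEC is the lowest tested dose inducing cytokine. Values come from one of three donors.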

human TLR7 = molecular target: T1, human TLR7 (Homo sapiens, UniProt Q9NYK1); test: HEK293-hTLR7 NFκB SEAP reporter assay; assay type: cell-based; conditions: comparator 1b
T1 sequence (Q9NYK1 27-1049): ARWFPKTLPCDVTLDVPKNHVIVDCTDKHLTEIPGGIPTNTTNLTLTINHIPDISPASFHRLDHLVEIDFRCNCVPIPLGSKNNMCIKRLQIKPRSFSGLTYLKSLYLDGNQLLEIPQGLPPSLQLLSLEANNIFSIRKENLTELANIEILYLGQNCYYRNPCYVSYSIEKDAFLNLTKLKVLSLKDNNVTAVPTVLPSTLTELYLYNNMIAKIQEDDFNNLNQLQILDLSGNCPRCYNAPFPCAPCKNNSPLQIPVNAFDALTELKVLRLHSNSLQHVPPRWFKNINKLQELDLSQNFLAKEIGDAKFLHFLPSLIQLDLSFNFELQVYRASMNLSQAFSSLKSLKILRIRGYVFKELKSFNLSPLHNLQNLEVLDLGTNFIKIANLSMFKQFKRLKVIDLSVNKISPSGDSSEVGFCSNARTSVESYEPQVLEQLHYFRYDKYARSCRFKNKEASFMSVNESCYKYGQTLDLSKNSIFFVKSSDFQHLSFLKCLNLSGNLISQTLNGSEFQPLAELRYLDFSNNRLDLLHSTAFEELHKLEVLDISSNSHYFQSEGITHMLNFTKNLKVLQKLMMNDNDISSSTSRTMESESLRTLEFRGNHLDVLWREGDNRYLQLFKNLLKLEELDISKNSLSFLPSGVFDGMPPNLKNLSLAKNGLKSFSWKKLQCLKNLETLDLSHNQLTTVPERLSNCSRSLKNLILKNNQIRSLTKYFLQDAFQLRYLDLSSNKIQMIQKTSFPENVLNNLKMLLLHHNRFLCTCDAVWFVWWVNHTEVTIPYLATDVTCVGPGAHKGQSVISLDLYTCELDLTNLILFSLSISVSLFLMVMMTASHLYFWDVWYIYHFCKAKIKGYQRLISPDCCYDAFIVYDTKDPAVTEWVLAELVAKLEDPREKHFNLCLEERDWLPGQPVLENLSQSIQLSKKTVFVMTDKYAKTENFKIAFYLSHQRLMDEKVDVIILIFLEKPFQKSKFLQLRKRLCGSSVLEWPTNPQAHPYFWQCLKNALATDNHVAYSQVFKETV

SMILES	TNFα induction (human PBMCs)	fold less active (hTLR7) than 1b (human TLR7) [fold]
CCCCOc1nc(N)c2[nH]c(=O)n(C3CNC3)c2n1.Cl [Compound 3a, 6-Amino-2-butoxy-9-(3-azetidinyl)-7,9-dihydro-8H-purin-8-one Hydrochloride]	did not induce measurable TNFα	
CCCCOc1nc(N)c2[nH]c(=O)n(CCN3CCNCC3)c2n1.Cl [Compound 7a, 6-Amino-2-butoxy-9-(4-piperazinyl)ethyl-7,9-dihydro-8H-purin-8-one Hydrochloride]		12
